Only some compounds are listed: those with a hit (about 3% of all), similar ones and a draw of the others.
MEKK2 WT-MEK5 = raises or lowers MEK5 binding to wildtype human MEKK2 PB1 domain; Q9Y2U5; bead flow cytometry, Alexa488-MEK5 binding to MEKK2 WT; actives lie on both sides; binding response (% of control), % at 10 µM; 290,000 compounds, 1.1% hits; in the data active means binding response below about 67% or above about 130%
MEKK2mut PB1 HTS = signal of MEK5 binding to mutant human MEKK2 PB1 domain; percent response, % at 10 µM; AID 1530; bead flow cytometry, Alexa488-MEK5 binding to MEKK2 mutant; 290,000 compounds, 0.35% hits; in the data active means percent response above about 24%, passing the limit was not always enough
UCH37 DUB inh = blocks the human deubiquitinase UCH37 | Q9Y5K5 | purified proteasome/UCH37, Ub-AMC cleavage fluorescence | inhibition, % (test concentration not listed) | 330,000 compounds, 0.33% hits;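 active means mean inhibition over replicate wells above about 20%, limit read from the data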;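 further: 0% = compound-free wells with enzyme and 100% = wells lacking proteasome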
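Schedule: 30 min plus 25 min, room temperature / Material: human UCH37 within purified proteasomes / Technique: AMC fluorescence intensity at 355/460 nm / Buffer or medium: pH 7.4 Tris-HCl (50 mM) with ovalbumin, ATP-MgCl2, DTT / Controls: wells without proteasome as full block, compound-free enzyme plus substrate as uninhibited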
UBC13 inh = blocks human UBC13 polyubiquitin chain formation; P61088; TR-FRET; inhibition, % at 20 µM; 330,000 compounds, 0.47% hits; in the data active means inhibition above about 45%, passing the limit was not always enough
MEKK3 PB1 HTS = modulators (inhibitors or enhancers) of MEK5 binding to human MEKK3 PB1 domain; Q99759; bead-based flow cytometry, Alexa488-MEK5 binding to MEKK3; actives lie on both sides; 0 = blocked by unlabeled MEK5, 100 = vehicle; binding response (% of control), % at 10 µM; 290,000 compounds, 1.4% hits; AID 1529;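 active means binding response more than 3 SD above or below the average of its plate-row segment, actives on both sides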;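 further: Alexa488 bead fluorescence after subtracting the streptavidin-only scavenger bead signal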
Target sequence (Q99759 whole entry, looked up, the tested form may be a part): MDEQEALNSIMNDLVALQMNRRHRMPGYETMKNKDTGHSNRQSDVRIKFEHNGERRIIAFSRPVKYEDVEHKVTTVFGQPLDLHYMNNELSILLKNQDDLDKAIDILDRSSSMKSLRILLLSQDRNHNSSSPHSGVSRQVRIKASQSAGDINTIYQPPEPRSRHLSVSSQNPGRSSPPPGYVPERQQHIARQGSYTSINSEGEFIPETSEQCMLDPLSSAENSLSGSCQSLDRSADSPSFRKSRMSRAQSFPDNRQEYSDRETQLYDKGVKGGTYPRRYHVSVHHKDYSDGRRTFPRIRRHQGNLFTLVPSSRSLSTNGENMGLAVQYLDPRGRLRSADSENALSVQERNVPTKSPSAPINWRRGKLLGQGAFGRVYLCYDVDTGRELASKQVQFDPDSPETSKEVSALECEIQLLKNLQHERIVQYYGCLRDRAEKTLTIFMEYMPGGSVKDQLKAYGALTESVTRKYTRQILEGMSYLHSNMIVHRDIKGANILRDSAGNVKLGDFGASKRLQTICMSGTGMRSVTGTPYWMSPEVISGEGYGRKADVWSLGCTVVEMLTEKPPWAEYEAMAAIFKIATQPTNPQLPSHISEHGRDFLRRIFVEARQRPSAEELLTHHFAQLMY
Apaf1 inhib = human Apaf-1 inhibition | O14727 | reconstituted apoptosome caspase-3 activity, DEVD-Rh110 fluorescence | inhibition, % at 20 µM | 330,000 compounds, 0.71% hits; active means inhibition of at least 40% at 20 µM;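 further: plate controls were DMSO wells for no effect and DEVD-CHO caspase inhibitor wells for full effect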
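Material: reconstituted apoptosome with Apaf-1, cytochrome c, caspase-9, procaspase-3, dATP; medium: pH 7.5 Hepes buffer with CHAPS, BSA, DTT; also added: cytochrome c and DEVD-Rh110 substrate; timing: 30 min plus 50 min, RT; signal: Rh110 fluorescence intensity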
Apaf-1 inh conf2 = Apaf-1 inhibition, single-dose confirmed. shares compounds with Apaf1 inhib. 1,800 compounds, 25% hits. reconstituted apoptosome, caspase-3 DEVD-Rh110 fluorescence. inhibition, % at 20 µM. AID 504614;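 active means mean inhibition of at least 40% at 20 µM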;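 further: plate controls were DMSO wells for no effect and DEVD-CHO caspase inhibitor control wells for full effect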
Rh110 quench = Rh110 signal interference in Apaf-1 inhibitor counter-screen | shares compounds with Apaf1 inhib | Rh110 fluorescence interference, quenched caspase reaction | activation (fluorescence interference), % at 20 µM | 1,800 tested, under 10 active;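 active means signal rise of 40% or more at 20 µM, treated as a fluorescence artifact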
Apaf1 inh interf = Apaf-1 inhibitor counter-screen fluorescence artifact. shares compounds with Apaf1 inhib. fluorescence interference counterscreen, Apaf-1 assay format. IC50, µM. 460 tested, under 10 active. AID 588538; call rule not given here
Starred values were filed as active, the others as inactive; i = inactive; ? = inconclusive; · = no result given; ! = repeats disagree.

SMILES	MEKK2 WT-MEK5	MEKK2mut PB1 HTS	UCH37 DUB inh	UBC13 inh	MEKK3 PB1 HTS	Apaf1 inhib	Apaf-1 inh conf2	Rh110 quench	others
CSc1ccc(/C=N/NC(=O)CNc2cccc3ccccc23)cc1	122	16	·	-60	105	86*	16	-3
COc1cc(/C=C2/C(=O)N(c3ccc([N+](=O)[O-])cc3)N=C2N2CCOCC2)ccc1O	86	-19	8	-126	91	86*	39	3
O=C(Nc1cccc(F)c1)Nc1cccc(Cl)c1	110	1	3	11	103	-6	·	·
Oc1ccc(N2CCN(CC(O)c3ccccc3)CC2)cc1 (stereo not given)	102	-3	5	-1	104	1	·	·
COC(C[C@H]1O[C@@H]1C(=O)[C@H](C)OCc1ccccc1)OC	94	-6	1	3	95	48*	1	1
CCN(c1ccccc1)S(=O)(=O)c1ccc(Cl)c(NC(=O)Nc2ccc(Cl)cc2C#N)c1	99	1	-4	-9	101	40*	44*	-4	Apaf1 inh interf=>100
O=C(Cc1cccs1)Nc1cccc(-c2nc3ccccc3o2)c1	105	3	0	-2	100	4	·	·
CC(=O)Nc1ccc(C(=O)COC(=O)c2nc3nc(C)cc(C)n3n2)cc1	·	·	5	-11	·	41*	10	2
O=C(Oc1ccc[nH]c1=O)c1cc([N+](=O)[O-])cc([N+](=O)[O-])c1	89	10	·	-10	96	93*	12	6
CC1=NN(Cc2ccccc2)C(=O)C1	90	-5	4	-16	87	65*	1	-5
COc1ccc(C(=O)c2c(C(F)(F)F)oc3c2C(=O)c2ccccc2C3=O)cc1	100	4	15	-46	102	79*	84*	14	Apaf1 inh interf=>100
Cc1ccc(NC(=S)NCc2ccc(S(N)(=O)=O)cc2)c(C)c1	101	1	0	-8	101	1	·	·
C=CCn1c(SC)nccc1=O	·	·	2	·	·	·	·	·
Fc1ccc(-c2csc3ncnc(Cl)c23)cc1	117	14	1	-8	110	15	·	·
Cc1ccc(-n2cnc3c(sc4nc(N5CCOCC5)c5c(c43)CCCC5)c2=O)cc1	100	4	-18	34	110	13	·	·
Cc1sc2ncnc(Sc3ccccc3C(=O)O)c2c1C	97	-1	5	?	98	2	·	·
Cn1c(CN2CCCC2)nc2cc(NC(=O)COc3ccccc3)ccc21	105	0	0	2	103	53*	20	3
Cc1ccc(S(=O)(=O)NC(=O)Nc2ccc(N(C)C)cc2)cc1	98	6	7	-45	97	57*	23	2
CN1CCN(c2ccc(-c3cccc(NC(=O)COc4ccccc4)c3)nn2)CC1	·	·	4	0	·	47*	14	5
COc1ccc(CCN(C)C(=O)c2cccc(S(=O)(=O)NCc3ccccc3)c2)cc1OC	119	11	-1	8	105	57*	38	5
CCCCc1nnc(NC(=O)CSc2nc(O)c(Cc3ccccc3)c(=O)[nH]2)s1	107	1	·	3	108	-1	·	·
CCN(CC(=O)Nc1ccccc1C(F)(F)F)C(=O)c1ccccc1Sc1ccccc1C#N	·	·	-1	6	·	15	·	·
Cc1cc(C)n2nc(C(=O)OCC(=O)c3ccccc3Cl)nc2n1	·	·	0	6	·	-14	·	·
CC1=CC2=NC(=O)CC(C)(C(=O)N(CC(=O)NC(C)(C)C)C3CCCC3)N2C=C1 (stereo not given)	102	3	-27	15	103	-16	·	·
CCCN(CCC)C(=O)Cc1ccc(F)cc1	88	-11	1	20	84	-8	·	·
SMILES	MEKK2 WT-MEK5	MEKK2mut PB1 HTS	UCH37 DUB inh	UBC13 inh	MEKK3 PB1 HTS	Apaf1 inhib	Apaf-1 inh conf2	Rh110 quench	others
Nc1[nH][nH]c(=O)c1N=Nc1ccccc1	·	·	13	·	·	·	·	·
COC1=C(Nc2ccccc2)C(=O)c2ccccc2C1=O	78	-3	8	-166	74	61*	26	9
NS(=O)(=O)c1ccc(NC(=O)CN2C(=O)c3ccccc3C2=O)cc1	100	5	6	-3	104	-4	·	·
O=C(Cc1cc(=O)[nH][nH]1)N/N=C/c1cccc(Cl)c1Cl	89	-8	·	-5	100	48*!	11	3
Cc1cc(C)n(CC(O)COc2ccc(C(C)C)c(C)c2)n1 (stereo not given)	99	0	3	-3	98	17	·	·
CC1CCN(C2=C(NS(=O)(=O)c3ccc(Br)cc3)C(=O)c3ccccc3C2=O)CC1	96	-3	7	-91	101	54*	26	-3
Nc1c(C(=O)NCCN2CCOCC2)c2nc3ccccc3nc2n1CCc1ccccc1F	98	-5	i	-9	87	43*	18	13
CCN(CC)S(=O)(=O)c1cccc(NC(=O)C2SC(=Nc3ccc(C)cc3C)C(C(=O)NCC3CCCO3)=C2N)c1 (stereo not given)	100	-5	6	-5	95	45*	15	-1
COc1ccccc1NC1=C(N2CCCCC2)C(=O)c2ccccc2C1=O	92	-3	52*	-17	99	95*	95*	4	Apaf1 inh interf=>100
O=C1OC2(c3ccccc31)c1ccccc1-c1ccccc12	·	·	1	·	·	·	·	·
CC(C(=O)N(C)Cc1ccccc1)N1CCN(C/C=C/c2ccccc2)CC1 (stereo not given)	98	1	2	23	95	-25	·	·
O=C(/C=C/c1ccc(-c2ccccc2[N+](=O)[O-])o1)c1ccc(Br)cc1	93	1	8	-33	100	49*	39	7
COc1ccc(OC)c(S(=O)(=O)Oc2ccc(N)c3ccccc23)c1	·	·	6	-60	·	69*	38	3
O=c1cc(N/N=C/c2ccccc2)[nH]c(=O)[nH]1	·	·	·	-33	·	68*	43*	8	Apaf1 inh interf=>100
CCC(C)N(C(=O)COC(=O)CSc1ccc([N+](=O)[O-])cc1)C1CCS(=O)(=O)C1 (stereo not given)	108	3	·	-3	100	-3	·	·
Nc1[nH]n(-c2ccccc2)c(=O)c1N=Nc1ccc2c(c1)OCO2	92	-8	·	-158	84	18	·	·
